# Screening data deposited in PubChem by Sanford-Burnham Center for Chemical Genomics.
# Sampled rows, rich in hits. Any-hit rate of the full collection: about 1.8%.
# FLuc stim CS = FLuc activators, initial screening, artefact control for FLuc-dependent activation tests, biochemical, ATPlite luminescence; Luciferin 4-monooxygenase (Photinus pyralis), P08659; AID 1027, 2008; activation factor at 10 µM; 200,000 tested, under 10 active; ATPlite luciferase biochemical, 10 min; 0 = ATP-free wells, 1 = DMSO control;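 active means luciferase activation factor, scaled between plate controls, of at least 2 with compound at 10 µM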
# Target sequence (P08659 whole entry, looked up): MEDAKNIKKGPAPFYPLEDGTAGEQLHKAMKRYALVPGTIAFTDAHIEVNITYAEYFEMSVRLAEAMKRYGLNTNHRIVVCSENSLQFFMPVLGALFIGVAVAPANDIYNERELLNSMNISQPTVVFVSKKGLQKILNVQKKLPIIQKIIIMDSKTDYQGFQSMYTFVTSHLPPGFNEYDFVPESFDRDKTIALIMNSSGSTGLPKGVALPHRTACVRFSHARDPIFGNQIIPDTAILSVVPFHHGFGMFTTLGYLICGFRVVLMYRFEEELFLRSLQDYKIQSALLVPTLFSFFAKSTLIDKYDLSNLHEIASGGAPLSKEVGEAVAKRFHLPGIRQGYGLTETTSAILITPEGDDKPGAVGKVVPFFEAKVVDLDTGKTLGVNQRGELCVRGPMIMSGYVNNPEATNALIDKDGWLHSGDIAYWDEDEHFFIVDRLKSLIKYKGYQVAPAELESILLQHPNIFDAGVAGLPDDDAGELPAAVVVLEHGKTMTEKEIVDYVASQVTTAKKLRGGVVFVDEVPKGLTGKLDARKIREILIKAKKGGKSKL
#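 test system = cell-free luciferase reagent | medium = PBS as buffer for the ATP substrate | dosing = test compounds dosed from 2 mM stocks in 100% DMSO | incubation = 10 min at ambient temperature | detection = luminescence measurement of luciferase light output | benchmarks = low control with PBS replacing ATP, high control enzyme plus ATP without compound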
# PPC-1+TRAIL kill = compounds killing PPC-1 cancer cells with TRAIL present, primary screen, TRAIL potentiator project, ATPLite luminescence, uHTS. hit rate 0.41% among 220,000. PPC-1 cells + TRAIL, ATPLite viability luminescence. cell killing (% activity), % at 4 µM or 5 µM;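 active means cell killing above 50% in the first pass at 4 µM, then a duplicate retest at 5 µM averaging 50% or more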;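 further: plate controls were cells with TRAIL plus DMSO for no effect and medium-only wells lacking cells for full effect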
# TRAIL sens C8 = viability loss with TRAIL in NB7+C8 cells, primary screen, TRAIL sensitizer project, cell-based, ATPlite luminescence; hit rate 1% among 360,000; inhibition (viability loss, TRAIL sensitization), % at 10 µM; AID 624354, 2012;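 active means compounds causing at least 50% loss of cell viability in the single-dose screen, relative to plate controls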
# beta cell repl = inducers of MIN6 beta-cell proliferation, primary screen, ATP luminescence, uHTS; proliferation, % at 10 µM; MIN6 cells proliferation, ATPlite luminescence, 48 h; cells starved in 0.2% serum; 100% = growth in 10% serum; hit rate 0.29% among 330,000; AID 2380, 2010;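 active means compounds whose signal lies at least 3.5 SD above the mean of all wells on their plate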;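 further: 0% = DMSO-treated cells in low-serum medium and 100% = 10% serum control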
# hiPSC survival = enhancers of single-cell hiPSC survival, primary screen, ATPlite luminescence | 100% = ROCK inhibitor wells, 0% = DMSO | hit rate 0.044% among 360,000 | survival enhancement, % at 20 µM; in the data active means survival enhancement above about 18%;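 further: cells exposed to compounds for 16 hours before the ATP read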
# FLuc inhib CS = firefly luciferase enzyme inhibitors, primary screen, artefact control for luciferase-based inhibitor screens, biochemical, luminescence, ATPLite; Luciferin 4-monooxygenase (Photinus pyralis), P08659; 10 min; inhibition, % at 10 µM; hit rate 1.5% among 200,000; AID 1006, 2008;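 active means inhibition above about 50% when tested at 10 µM, limit read from the data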
# PPC1 cytotox = cytotoxicity in PPC-1 cells, confirmation, cytotoxicity control for TRAIL apoptosis potentiator project, cell-based, ATP content luminescence; shares compounds with PPC-1+TRAIL kill; PPC-1 viability, ATPlite luminescence, overnight; cytotoxicity, % at 5 µM; hit rate 50% among 1,200; AID 1447, 2008;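 active means reconfirmed compounds whose average cytotoxicity reaches 50% or more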;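 further: 0% = DMSO-treated cells and 100% = wells holding medium but no cells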
# Active calls of the source: *; . = not tested or not shown.
SMILES,FLuc stim CS,PPC-1+TRAIL kill,TRAIL sens C8,beta cell repl,hiPSC survival,FLuc inhib CS,PPC1 cytotox
O=C(N/N=C/c1ccc2ncccc2c1)c1ccco1,0.1,68*,80*,-4,-3,92*,70*
CC(=O)N=c1sc2nc3ccccc3nc2n1N(C(C)=O)C(C)=O,1,-3,16,2,-2,4,-10
CCc1nnc(NC(=O)CSc2nc(C)cc(C)c2C#N)s1,0.8,74*,73*,-5,-1,18,74*
Cc1cc(C)c(C#N)c(SCC(=O)Nc2ccccc2C(N)=O)n1,1,73*,50,-6,-4,-2,74*
O=C(N/N=C/c1cccs1)c1n[nH]c2c1CCCC2,.,56*,74*,-5,-1,.,46
CC1CCc2c(sc(/N=C/c3ccco3)c2C(N)=O)C1 (centres undefined),.,49,63*,-3,-1,.,49
Cc1nc2cc(-c3ccccc3)[nH]n2c(=O)c1C,.,.,10,0,0,.,.
N/C(=N\OC(=O)c1ccc2c(c1)OCO2)c1cccnc1,0,74*,82*,-6,0,97*,74*
CC1=NN(c2nc3ccccc3[nH]2)C(=O)/C1=C/N(C)C,0.1,79*,88*,-6,-1,94*,79*
C(=N\Nc1nc2ccccc2[nH]1)/c1cccc2cccnc12,.,53*,19,-4,-1,.,52*
COc1cc2nc(CN(C)Cc3ccc(C(C)(C)C)cc3)[nH]c(=O)c2cc1OC,0.2,59*,65*,-5,-2,85*,58*
CN1CCN(CC(O)COc2ccc(Cl)cc2)CC1 (centres undefined),1.1,0,-6,-3,1,-7,-16
CCOC(=O)c1[nH]c2ccc(F)cc2c1NC(=O)c1ccccc1C(=O)O,.,.,16,0,1,.,.
CCc1ccccc1N(C(=O)c1snc(C(N)=O)c1N)C(C(=O)NCC1CCCO1)c1ccc(C)o1 (centres undefined),.,.,-4,-1,0,.,.
Cc1ccc(-c2cc3nc4c(c(=O)n3[nH]2)CCCC4)cc1,.,.,60*,-4,-1,.,.
COc1ccc(N(CC(=O)NCc2ccc(C)cc2)S(=O)(=O)c2c(C)[nH]c(=O)[nH]c2=O)cc1,.,.,-5,-3,0,.,.
COc1ccc2c(=O)c(-c3nc(C)cs3)coc2c1,0.2,45,66*,-3,-6,78*,57*
CC1Cc2[nH]c(=S)[nH]c(=O)c2C(c2ccc(F)cc2)O1 (centres undefined),.,.,-18,.,1,.,.
N#C/C(=C/c1ccc(-c2cc(C(=O)O)cc(C(=O)O)c2)o1)c1nc2ccccc2s1,0.7,0,.,-4,.,32,.
NC(=O)C1CCN(CC(=O)Nc2nc(-c3ccccc3)cs2)CC1,.,.,0,1,0,.,.
CCOc1ccc2oc(C(=O)Nc3cc(C)ccn3)c(C)c2c1,.,.,70*,-5,0,.,.
CCOC(=O)c1cn[nH]c1NC(=S)Nc1ccc(OC)cc1,.,60*,67*,-4,-1,.,59*
O=C(Nc1ccc(N2CCCCC2)cc1)c1ccccn1,0,97*,93*,-5,-5,97*,96*
O=C(NC1CCCC1)C(c1ccco1)N(C(=O)c1ccco1)c1ccccc1 (centres undefined),.,.,16,-3,0,.,.
CCOC(=O)CC(=O)CSc1nc(-c2cccnc2)ccc1C#N,1,5,8,-2,1,-2,.
SMILES,FLuc stim CS,PPC-1+TRAIL kill,TRAIL sens C8,beta cell repl,hiPSC survival,FLuc inhib CS,PPC1 cytotox
N/C(=N\OC(=O)c1ccc(Cl)cc1Cl)c1ccccn1,0,90*,90*,-6,-6,95*,89*
O=C(N/N=C/c1cccc([N+](=O)[O-])c1)c1cc(-c2ccc3c4c(cccc24)CC3)n[nH]1,1,12,-16,-1,0,-2,.
Cc1nnc(SCc2cnc(-c3ccc(C(C)C)cc3)s2)n1C,0,91*,88*,-6,-6,95*,91*
O=C(Nc1cccc(OC(F)(F)F)c1)C1Cc2c(-c3ccc4c(c3)OCO4)ccnc2O1 (centres undefined),.,.,-5,.,0,.,.
CCNC(=O)N1CCC(n2nccc2NC(=O)CCCc2ccccc2)CC1,.,.,-1,-1,1,.,.
O=C(CNC(=O)C1COc2ccccc2O1)N/N=C\c1ccc(Cl)cc1 (centres undefined),.,4,-21,-1,0,.,.
O=C1CC(C(F)(F)F)=NN1,.,0,-19,-1,0,.,.
COCCOC(=O)CSc1ncccc1-c1nc2cc(C)c(C)cc2[nH]1,0.3,57*,65*,-5,-1,75*,59*
COc1ccc(-c2cc3c(nn2)-c2ccccc2C3=O)cc1,0.1,89*,87*,-5,-2,94*,89*
Cc1ccccc1/C=N/Nc1nc2ccccc2[nH]1,0.8,-5,1,-3,3,15,.
CC1(C(=O)NCc2ccc3c(c2)OCO3)CCN1Cc1csc2ccccc12 (centres undefined),.,.,5,.,-1,.,.
Cc1ccc(NS(=O)(=O)c2cc(C(=O)NCCCN(C)C)ccc2Cl)cc1Cl,.,.,-5,-1,0,.,.
COc1ccc(CNC(=O)[C@H](C)NC(=O)N2CCn3c2nc2ccccc23)cc1,.,.,-5,-4,0,.,.
COc1ccc(NC(=O)c2cc([N+](=O)[O-])ccc2O)cc1,0,75*,91*,-7,-5,96*,77*
COc1ccc2c(=O)cc(-c3ccccc3)n(C)c2c1,1,4,55*,-2,-1,3,.
CN(C)c1ncnc2c1ncn2[C@H]1CN(Cc2ccco2)C[C@@H](CO)O1,.,.,-13,.,-3,.,.
O=c1[nH]c2ccccc2cc1-c1nnn(-c2ccc(F)cc2)n1,0.4,50,62*,-7,-4,65*,.
Cc1ccccc1CNC(=O)C(=O)NCC1CCCN1S(=O)(=O)c1cccs1 (centres undefined),.,.,-8,-3,0,.,.
CCN1C(=O)CC(Sc2ccccc2N)C1=O (centres undefined),1,12,2,-3,-2,-2,8
Clc1cccc(CN2CCc3c([nH]c4ccccc34)C2)c1,.,.,20,-4,0,.,.
